The nature of data set [1]: Clearance value in dog at 0.2 mg/kg dose in intravenous and 1 mg/kg of peroral. The class given is ADME, organism-based, Canis lupus familiaris. The following applies: in vivo. In short, it runs like this:
(§1)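 Dogs given compound in water at 0.2 mpk iv and 1 mpk po; oral bioavailability, plasma clearance and plasma half-life derived from plasma levels.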

Data set [2] has as its target Integrin alpha-V/beta-3 (Homo sapiens, UniProt P05106+P06756). Kind of data set: Inhibitory activity against alpha v beta-3 receptor using scintillation proximity assay (SPAV3). The class given is protein-complex assay. (In a scintillation proximity assay essentially only radioactivity close to the scintillant gives light.)
The nature of data set [3]: h-Protein binding value of the compound. Type of data set: ADME. Also noted: concentration or dose not given beside the values. The following applies: human. In short, it runs like this:
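Binding in human plasma determined by high-throughput ultrafiltration of diluted plasma in pH 7.4 buffer.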

A short description of data set [4]: Half life in dog at 0.2 mg/kg dose in intravenous and 1 mg/kg of peroral. The class given is ADME, organism-based, Canis lupus familiaris. The following applies: in vivo. In short, it runs like this:
as §1

Data set [5] in a line: Bioavailability in dog (dose 0.2 mg/kg i.v. and 1 mg/kg p.o.). The class given is ADME, organism-based, Canis lupus familiaris. The following applies: in vivo, po. An outline of the steps:
as §1

Data set [6] in a line: Partition coefficient (logP). The class given is physicochemical. The following applies: octanol/water. In short, it runs like this: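 log P measured as partition between octanol and pH 7.4 buffer.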
The nature of data set [7]: Half life in rat at 0.5 mg/kg dose in intravenous and 1 mg/kg of peroral. The class given is ADME, organism-based. The following applies: in vivo.
Data set [8] can be described thus: Half life in monkey at 0.2 mg/kg dose in intravenous and 1 mg/kg of peroral. The class given is ADME, organism-based. The following applies: cercopithecidae, in vivo.
A short description of data set [9]: Clearance value in rat at 0.5 mg/kg dose in intravenous and 1 mg/kg of peroral. The class given is ADME, organism-based. The following applies: in vivo.
Data set [10] is described as follows: Clearance value in monkey at 0.2 mg/kg dose in intravenous and 1 mg/kg of peroral. Type of data set: ADME, organism-based. The following applies: cercopithecidae, in vivo.
The nature of data set [11]: Bioavailability in rat (dose 0.5 mg/kg i.v. 1 mg/kg of p.o.). Type of data set: ADME, organism-based. The following applies: in vivo, po.
A short description of data set [12]: Bioavailability in monkey (dose 0.2 mg/kg i.v. and 1 mg/kg p.o.). Type of data set: ADME, organism-based. The following applies: cercopithecidae, in vivo, po.
For data set [13], the system named is Rattus norvegicus. Kind of data set: Effect on distal femoral metaphysis (DFM)-bone mineral density (BMD) in ovariectomized female rats; OVX + 5e dosed orally 20 mg/kg/d. The following applies: route oral.
Data set [14] relates to Rattus norvegicus. The experiment in a line: Effect on distal femoral metaphysis (DFM)-bone mineral density (BMD) in ovariectomized female rats; OVX + 5e dosed orally 30 mg/kg/d. The following applies: route oral.
Data set [15] has as its system Rattus norvegicus. Kind of data set: Effect on distal femoral metaphysis (DFM)-bone mineral density (BMD) in ovariectomized female rats; OVX + 5f dosed orally 1 mg/kg. Type of data set: functional. The following applies: route oral. An outline of the steps:
(§2)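 Female rats ovariectomized, then dosed orally q.d. at 1, 3 or 10 mg/kg starting within 24 h, for 28 days. Comparators were sham-operated rats, OVX rats on vehicle, and OVX rats on alendronate 0.003 mg/kg/d s.c. BMD (mg/cm2) measured at the distal femoral metaphysis, given as mean ± SEM. Groups compared by Kruskal–Wallis ANOVA with Student–Newman–Keuls post-hoc test.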

The test system of data set [16] is Rattus norvegicus. Kind of data set: Effect on distal femoral metaphysis (DFM)-bone mineral density (BMD) in ovariectomized female rats; OVX + 5f dosed orally 3 mg/kg. The class given is functional. The following applies: route oral. An outline of the steps: as §2
In data set [17] the test system is Rattus norvegicus. The experiment in a line: Effect on distal femoral metaphysis (DFM)-bone mineral density (BMD) in ovariectomized female rats; OVX + 5f dosed orally 10 mg/kg. Type of data set: functional. The following applies: route oral. In short, it runs like this:
as §2

The results in this text go back to ChEMBL document CHEMBL1138759, “Nonpeptide alphavbeta3 antagonists. Part 11: discovery and preclinical evaluation of potent alphavbeta3 antagonists for the prevention and treatment of osteoporosis” (J Med Chem, 2004).

In general, IC50 refers to the midpoint of a concentration-inhibition curve. Broadly, the half-life is how long it takes for the measured level to halve. As a reminder, the bioavailability is the share of a dose that reaches the circulation, judged against a reference dose that is usually intravenous. In general, logP refers to a log measure of how a compound divides between an organic and an aqueous phase.

Integrin alpha-V/beta-3, sequence (P05106 27-788 limits assumed): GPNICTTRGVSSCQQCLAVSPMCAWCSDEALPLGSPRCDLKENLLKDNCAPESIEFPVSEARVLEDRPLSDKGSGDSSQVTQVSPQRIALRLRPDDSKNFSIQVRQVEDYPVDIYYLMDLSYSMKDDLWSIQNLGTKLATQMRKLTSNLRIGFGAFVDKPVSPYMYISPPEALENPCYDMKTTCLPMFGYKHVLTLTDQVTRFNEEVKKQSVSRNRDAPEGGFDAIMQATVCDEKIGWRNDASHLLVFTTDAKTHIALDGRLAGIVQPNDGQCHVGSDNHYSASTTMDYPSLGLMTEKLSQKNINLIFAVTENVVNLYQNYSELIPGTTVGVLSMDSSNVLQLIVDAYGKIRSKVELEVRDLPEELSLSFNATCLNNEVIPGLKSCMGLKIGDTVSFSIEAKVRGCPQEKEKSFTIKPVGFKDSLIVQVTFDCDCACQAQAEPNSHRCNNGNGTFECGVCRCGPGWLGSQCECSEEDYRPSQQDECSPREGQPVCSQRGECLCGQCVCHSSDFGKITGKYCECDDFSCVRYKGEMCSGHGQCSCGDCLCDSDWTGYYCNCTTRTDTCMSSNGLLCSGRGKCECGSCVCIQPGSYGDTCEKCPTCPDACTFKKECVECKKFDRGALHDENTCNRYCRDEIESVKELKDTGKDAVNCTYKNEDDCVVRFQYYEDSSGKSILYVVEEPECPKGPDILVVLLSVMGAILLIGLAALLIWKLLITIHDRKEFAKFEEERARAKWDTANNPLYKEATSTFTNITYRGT
Integrin alpha-V/beta-3, sequence (P06756 31-889 limits assumed): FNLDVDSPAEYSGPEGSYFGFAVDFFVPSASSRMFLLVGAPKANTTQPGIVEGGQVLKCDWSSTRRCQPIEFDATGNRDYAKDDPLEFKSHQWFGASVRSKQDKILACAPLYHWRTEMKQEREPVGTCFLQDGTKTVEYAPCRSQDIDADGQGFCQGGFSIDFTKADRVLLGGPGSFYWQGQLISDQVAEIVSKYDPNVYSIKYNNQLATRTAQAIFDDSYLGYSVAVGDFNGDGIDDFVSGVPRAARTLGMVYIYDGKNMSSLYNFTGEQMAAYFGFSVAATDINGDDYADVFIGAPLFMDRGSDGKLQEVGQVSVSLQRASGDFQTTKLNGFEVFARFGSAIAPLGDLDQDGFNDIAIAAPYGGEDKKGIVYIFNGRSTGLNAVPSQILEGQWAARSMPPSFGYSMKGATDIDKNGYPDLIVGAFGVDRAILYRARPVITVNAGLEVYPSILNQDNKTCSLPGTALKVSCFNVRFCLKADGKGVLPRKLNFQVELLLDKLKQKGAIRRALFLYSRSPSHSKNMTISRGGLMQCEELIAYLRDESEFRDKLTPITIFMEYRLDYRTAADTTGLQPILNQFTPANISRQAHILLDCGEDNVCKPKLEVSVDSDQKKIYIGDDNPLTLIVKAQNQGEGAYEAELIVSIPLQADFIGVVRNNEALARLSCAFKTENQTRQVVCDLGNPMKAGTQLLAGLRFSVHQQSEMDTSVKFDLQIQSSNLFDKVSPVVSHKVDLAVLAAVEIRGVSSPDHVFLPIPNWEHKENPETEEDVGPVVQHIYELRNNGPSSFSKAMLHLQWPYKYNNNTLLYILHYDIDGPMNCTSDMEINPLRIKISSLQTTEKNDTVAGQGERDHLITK
Integrin alpha-V/beta-3, sequence (P06756 891-1048 limits assumed): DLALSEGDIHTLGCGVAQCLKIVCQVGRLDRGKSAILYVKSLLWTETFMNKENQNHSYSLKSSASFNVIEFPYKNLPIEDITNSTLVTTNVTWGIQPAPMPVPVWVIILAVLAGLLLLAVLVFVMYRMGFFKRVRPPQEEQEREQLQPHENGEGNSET

The compound `O=C(O)C[C@H](CCCCCCc1ccc2c(n1)NCCC2)c1cnc2ccccc2c1` showed a clearance in data set [1] of 0.18 L/h/kg. For the same compound, half-maximal inhibition in [2] (IC50) required 0.2 nM. In addition, the Activity in [3] was over 99.9%. In [4], the half-life was 5 h. Also, in data set [5], the bioavailability worked out at 65%. Moreover, the lipophilicity (logP) in data set [6] (read-out: logP) worked out at 2.39.

As to `O=C(O)CC(/C=C/CCCCc1ccc2c(n1)NCCC2)c1cccc(F)c1` (stereo not drawn), the IC50 in data set [2] worked out at 7.2 nM.

On to `CC(C)c1ncc([C@@H](CCCCCCc2ccc3c(n2)NCCC3)CC(=O)O)cn1`, for which, in data set [2], the IC50 was found to be 0.52 nM. Further, the Activity in data set [3] is 99%. In addition, the logP in data set [6] (read-out: logP) was found to be 1.32.

In turn, `O=C(O)CC(CCCCCCc1ccc2c(n1)NCCC2)c1cccc(F)c1` (stereo not drawn) had an IC50 in [2] of 0.93 nM.

Consider `O=C(O)C[C@H](CCCCCCc1ccc2c(n1)NCCC2)c1cncnc1`, for which the clearance in [1] is 0.234 L/h/kg; in data set [9], 1.8 L/h/kg; in data set [10] it was 1.14 L/h/kg. For the same compound, in [2], half-maximal inhibition (IC50) was put at 0.07 nM. In data set [3], this compound gave an Activity of 94%. Besides, the half-life in data set [4] was 6.4 h; in [7], 4.5 h; in [8], 2.3 h. The bioavailability in data set [5] is 66%; in data set [11], 45%; in data set [12], 46%. In addition, in data set [6] (read-out: logP), the logP amounted to 0.1. Moreover, the DFM in [13] was found to be 150.8 mg/cm2; in data set [14], 153.2 mg/cm2.

`O=C(O)C[C@H](CCCCCCc1ccc2c(n1)NCCC2)c1ccc2c(c1)OCC2` yielded a clearance in data set [1] of 0.474 L/h/kg. Moreover, the IC50 in [2] came to 0.21 nM. Further, the Activity in [3] amounted to 99.9%. In addition, in data set [4], the half-life is 5.8 h. This compound gave a bioavailability in [5] of over 99%. For the same compound, in data set [6] (read-out: logP), the logP was 2.39.

In turn, `O=C(O)CC(NC(=O)CCCCc1ccc2c(n1)NCCC2)c1cncnc1` (stereo not drawn) registered a clearance in data set [1] of 1.56 L/h/kg. Besides, in data set [3], the Activity was 44%. In addition, the bioavailability in [5] came out at 10%. Moreover, in data set [6] (read-out: logP), the logP is -1.2.

Take `COc1ccc([C@@H](CCCCCCc2ccc3c(n2)NCCC3)CC(=O)O)cn1`: the clearance in [1] was 0.306 L/h/kg. This compound displayed an IC50 in [2] of 0.65 nM. Besides, in data set [3], the Activity came out at 99.5%. In data set [4], this compound gave a half-life of 9.5 h. The same compound registered a bioavailability in data set [5] of 49%. Moreover, the logP in [6] was 1.67.

Turning to `COc1ncc([C@@H](CCCCCCc2ccc3c(n2)NCCC3)CC(=O)O)cn1`, in data set [1], the clearance turned out to be 0.258 L/h/kg. The IC50 in data set [2] came to 0.11 nM. The Activity in data set [3] worked out at 97%. This compound showed a half-life in data set [4] of 6.8 h. In data set [5], this compound displayed a bioavailability of 100%. Besides, the logP in [6] (read-out: logP) is 0.65.

`O=C(O)C[C@H](NC(=O)CCCCc1ccc2c(n1)NCCC2)c1cccc(F)c1` displayed an IC50 in data set [2] of 27.7 nM.

In the case of `Cc1ncc([C@@H](CCCCCCc2ccc3c(n2)NCCC3)CC(=O)O)cn1`, the results for the clearance in data set [1], in [9] and in data set [10] were 0.15 L/h/kg, 0.216 L/h/kg and 0.27 L/h/kg, respectively. In addition, it took 0.08 nM to reach half-maximal inhibition in data set [2] (IC50). Further, the DFM in [15] amounted to 158.3 mg/cm2; in [16] it was 173 mg/cm2; in [17], 176 mg/cm2. The Activity in data set [3] is 96%. In addition, the figures for the half-life in data set [4], in data set [7] and in [8] were 9.5 h, 5.1 h and 17 h, respectively. Also, the bioavailability was 83% in data set [5], 100% in data set [11] and 75% in [12]. Further, in data set [6] (read-out: logP), the logP was found to be 0.43.
